This is an account of results in ChEMBL document CHEMBL6182897, “Salamandamide Lipodipeptides Are Biosynthetic Intermediate Shunt Products of the Nonamodular Nonribosomal Peptide Assembly Lines of the Viscosin Family” (J Nat Prod, 2025).

The source made the active and inactive calls. The rule behind the calls is not given here.

Series [1] has as its system SARS-CoV-2. Put plainly: Antiviral activity against SARS-CoV-2 expressing mNeonGreen infected in human Caco-2 cells at 0.26 MOI assessed as reduction in infection rate at 2.5 to 10 uM for 48 hrs post infection by Hoechst dye based analysis relative to control. It counts as functional, Severe acute respiratory syndrome coronavirus 2. Also on record: scale not given: the % may be the effect or the level left. The following applies: dose 2.5-10 µM.

The test system of series [2] is SARS-CoV-2. Put plainly: Antiviral activity against SARS-CoV-2 expressing mNeonGreen infected in human Caco-2 cells at 0.26 MOI assessed as reduction in infection rate at 5 to 10 uM pre-treated with compound for 2.5 hrs followed by viral infection and measured after 48 hrs by Hoechst dye based analysis relative to control. It counts as functional, Severe acute respiratory syndrome coronavirus 2. Also on record: scale not given: the % may be the effect or the level left. The following applies: dose 5-10 µM, time 50.5 hrs.

The subject of series [3] is SARS-CoV-2. The series is described as follows: Antiviral activity against SARS-CoV-2 expressing mNeonGreen infected in Caco-2 cells at 0.26 MOI assessed as reduction in infection rate for 48 hrs post infection by Hoechst dye based analysis. It counts as functional, organism-based. The following applies: Severe acute respiratory syndrome coronavirus 2, Caco-2, 48 h.
Series [4] concerns Caco-2. The series is described as follows: Cytotoxicity against human Caco-2 cells assessed as cell count up to 10 uM by Hoechst dye based analysis. To be noted: caco-2, 10 µM. It counts as toxicity.
Series [5] deals with Caco-2. The series is described as follows: Cytotoxicity against human Caco-2 cells assessed as cell count up to 10 uM measured after 48 hrs by Hoechst dye based analysis. It counts as toxicity. To be noted: caco-2, 48 h.
The nature of series [6]: Cytotoxicity against human Caco-2 cells assessed as cell count for 48 hrs by Hoechst dye based analysis. It counts as toxicity.
Series [7] deals with Candida albicans. The series is described as follows: Antifungal activity against Candida albicans Tu01 assessed as inhibition of fungal growth incubated for 48 hrs by TECAN M200 microtiter plate reader analysis. It counts as functional, organism-based. The method, boiled down:
(§1)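 EUCAST broth microdilution with direct colony suspension inoculum of 0.5–2.5 × 10^5 CFU/mL, using clinical Candida isolates. Medium was MOPS-buffered RPMI 1640 with glucose to a final 2%, pH 7.0. Plates incubated 48 h at 37 °C, then read at 530 nm to give MIC.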

The test system of the next series is HeLa. Put plainly: Cytotoxicity against human HeLa cells measured after 24 hrs by resazurin staining based analysis. It counts as functional, cell-based. Put shortly: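 HeLa cells in RPMI with 10% FBS were seeded at 1 × 10^4 per well onto 2-fold compound dilutions, run in duplicate. Incubation was 24 h at 37 °C, 5% CO2. Resazurin was then added (200 μM final) and incubated overnight. Resorufin fluorescence (ex 560/em 600 nm) was read relative to untreated control.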
(In general: The colour change of resazurin is a common sign of viable cells or microbes.)

In another series the test system is Enterococcus faecalis. The series is described as follows: Antibacterial activity against Enterococcus faecalis ATCC29212 assessed as bacterial growth inhibition incubated for overnight by CLSI-protocol based broth micro-dilution assay. It counts as functional, organism-based. The method, boiled down:
(§2)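 Broth microdilution MIC in cation-adjusted Mueller-Hinton medium, following CLSI. Compound in 2-fold serial dilution; bacteria at a final 5 × 10^5 CFU/mL. Incubated overnight at 37 °C. MIC taken as the lowest concentration preventing visible growth.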
(In broth dilution the organism is exposed to a series of concentrations in liquid medium.)

The subject of series [8] is Enterococcus faecium. The series is described as follows: Antibacterial activity against Enterococcus faecium BM4147-1 assessed as bacterial growth inhibition incubated for overnight by CLSI-protocol based broth micro-dilution assay. It counts as functional, organism-based. The method, boiled down:
as §2

The test system of series [9] is Enterococcus faecium. The series is described as follows: Antibacterial activity against Enterococcus faecium 115.2 assessed as bacterial growth inhibition incubated for overnight by CLSI-protocol based broth micro-dilution assay. It counts as functional, organism-based. The method, boiled down: as §2
For series [10], the system named is Enterococcus faecium. The series is described as follows: Antibacterial activity against Enterococcus faecium K209.5 assessed as bacterial growth inhibition incubated for overnight by CLSI-protocol based broth micro-dilution assay. It counts as functional, organism-based. The method, boiled down: as §2
The next series has as its system Klebsiella aerogenes. Put plainly: Antibacterial activity against Enterobacter aerogenes ATCC13048 assessed as bacterial growth inhibition incubated for overnight by CLSI-protocol based broth micro-dilution assay. It counts as functional, organism-based. The method, boiled down: as §2
In series [11] the test system is Candida albicans. The series is described as follows: Antifungal activity against Candida albicans Tu02 assessed as inhibition of fungal growth incubated for 48 hrs by TECAN M200 microtiter plate reader analysis. It counts as functional, organism-based. Put shortly: as §1
The subject of series [12] is Candida albicans. Put plainly: Antifungal activity against Candida albicans Tu03 assessed as inhibition of fungal growth incubated for 48 hrs by TECAN M200 microtiter plate reader analysis. It counts as functional, organism-based. Put shortly:
as §1

The subject of series [13] is Escherichia coli. Put plainly: Antibacterial activity against Escherichia coli C600 harboring Tn10 deltalpxC deltatolC mutant assessed as bacterial growth inhibition incubated for overnight by CLSI-protocol based broth micro-dilution assay. It counts as functional, organism-based. The method, boiled down: (§3)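 Broth microdilution per CLSI in cation-adjusted Mueller-Hinton medium (casein, beef extract, starch). Twofold serial compound dilutions were inoculated at a final 5 × 10^5 CFU/mL and incubated overnight at 37 °C. MIC was the lowest concentration with no visible growth.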

The test system of series [14] is Severe acute respiratory syndrome coronavirus 2. The series is described as follows: Inhibition of SARS CoV-2 MPro using Boc-Abu-Tle-Leu-Gln-AMC as substrate incubated for 10 mins. The method, boiled down:
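Purified SARS-CoV-2 main protease (cysteine protease) was assayed with a fluorogenic peptide substrate. AMC release was followed continuously over 10 min.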

Series [15] concerns Enterococcus faecium. The series is described as follows: Antibacterial activity against vancomycin-resistant Enterococcus faecium 6011 assessed as bacterial growth inhibition incubated for overnight by CLSI-protocol based broth micro-dilution assay. It counts as functional, organism-based. The method, boiled down:
as §3

The test system of a further series is Candida tropicalis. Put plainly: Antifungal activity against Candida tropicalis Tu05 assessed as inhibition of fungal growth incubated for 48 hrs by TECAN M200 microtiter plate reader analysis. It counts as functional, organism-based. Put shortly: as §1
Series [16] concerns Neisseria gonorrhoeae. Put plainly: Antibacterial activity against Neisseria gonorrhoeae S1441 assessed as bacterial growth inhibition incubated for overnight by CLSI-protocol based broth micro-dilution assay. It counts as functional, organism-based. Put shortly:
(§4)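 Neisseria MIC by CLSI broth microdilution in cation-adjusted Mueller-Hinton medium supplemented with 2.5% fetal bovine serum. Compound in 2-fold serial dilution; final inoculum 5 × 10^5 CFU/mL. Incubated overnight at 37 °C. MIC is the lowest concentration with no visible growth.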

For the next series, the species on record is Homo sapiens. The series is described as follows: Inhibition of human leukocyte elastase using MeoSuc-Ala-Ala-Pro-Val-AMC as substrate incubated for 10 mins.
A further series deals with Acinetobacter baumannii. The series is described as follows: Antibacterial activity against Acinetobacter baumannii 09987 assessed as bacterial growth inhibition incubated for overnight by CLSI-protocol based broth micro-dilution assay. It counts as functional, organism-based. Put shortly:
as §2

In series [17] the test system is Neisseria gonorrhoeae. The series is described as follows: Antibacterial activity against Neisseria gonorrhoeae ATCC19424 assessed as bacterial growth inhibition incubated for overnight by CLSI-protocol based broth micro-dilution assay. It counts as functional, organism-based. The method, boiled down:
as §4

In series [18] the test system is Escherichia coli. Put plainly: Antibacterial activity against Escherichia coli ATCC25922 assessed as bacterial growth inhibition incubated for overnight by CLSI-protocol based broth micro-dilution assay. It counts as functional, organism-based. The method, boiled down: as §2
For series [19], the target named is Procathepsin L (Homo sapiens) (UniProt P07711). Put plainly: Inhibition of human Cathepsin L using Z-Phe-Arg-pNA as substrate incubated for 60 mins.
Series [20] relates to Candida albicans. The series is described as follows: Antifungal activity against Candida albicans ATCC90028 assessed as inhibition of fungal growth incubated for 48 hrs by TECAN M200 microtiter plate reader analysis. It counts as functional, organism-based. Put shortly: as §1
In series [21] the test system is Enterococcus faecium. The series is described as follows: Antibacterial activity against vancomycin-resistant Enterococcus faecium BM4147 assessed as bacterial growth inhibition incubated for overnight by CLSI-protocol based broth micro-dilution assay. It counts as functional, organism-based. Put shortly: as §3
The next series concerns Klebsiella pneumoniae. The series is described as follows: Antibacterial activity against Klebsiella pneumoniae ATCC12657 assessed as bacterial growth inhibition incubated for overnight by CLSI-protocol based broth micro-dilution assay. It counts as functional, organism-based. The method, boiled down: as §2
The test system of another series is Pseudomonas aeruginosa. The series is described as follows: Antibacterial activity against Pseudomonas aeruginosa ATCC27853 assessed as bacterial growth inhibition incubated for overnight by CLSI-protocol based broth micro-dilution assay. It counts as functional, organism-based. Put shortly: as §2
For series [22], the system named is Enterococcus faecium. Put plainly: Antibacterial activity against vancomycin-resistant Enterococcus faecium U200 assessed as bacterial growth inhibition incubated for overnight by CLSI-protocol based broth micro-dilution assay. It counts as functional, organism-based. Put shortly: as §3
In a further series the test system is Nakaseomyces glabratus. The series is described as follows: Antifungal activity against Candida glabrata Tu04 assessed as inhibition of fungal growth incubated for 48 hrs by TECAN M200 microtiter plate reader analysis. It counts as functional, organism-based. Put shortly:
as §1

A further series has as its system Bacillus subtilis. Put plainly: Antibacterial activity against Bacillus subtilis 168 assessed as bacterial growth inhibition incubated for overnight by CLSI-protocol based broth micro-dilution assay. It counts as functional, organism-based. The method, boiled down:
as §2

The test system of another series is Staphylococcus aureus. Put plainly: Antibacterial activity against Staphylococcus aureus ATCC29213 assessed as bacterial growth inhibition incubated for overnight by CLSI-protocol based broth micro-dilution assay. It counts as functional, organism-based. Put shortly:
as §2

Procathepsin L (Homo sapiens), sequence (P07711 114-333 limits assumed): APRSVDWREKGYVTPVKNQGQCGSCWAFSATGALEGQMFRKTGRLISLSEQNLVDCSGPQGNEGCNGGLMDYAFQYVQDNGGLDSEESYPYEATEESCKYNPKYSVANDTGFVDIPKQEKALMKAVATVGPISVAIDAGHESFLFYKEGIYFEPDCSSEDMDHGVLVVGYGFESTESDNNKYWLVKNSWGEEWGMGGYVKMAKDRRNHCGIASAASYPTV

For orientation: EC50 means the concentration giving half of the maximal effect. What is called CC50 is the concentration at which the toxic effect on the cells reaches its halfway point. Turning to `CCCCCCC[C@@H](O)CC(=O)N[C@@H](CC(C)C)C(=O)N[C@H](CCC(N)=O)C(=O)N[C@H]1C(=O)N[C@H](C(C)C)C(=O)N[C@H](CC(C)C)C(=O)N[C@H](CO)C(=O)N[C@@H](CC(C)C)C(=O)N[C@H](CO)C(=O)N[C@@H]([C@@H](C)CC)C(=O)O[C@@H]1C`, the Activity in the series with SARS-CoV-2 [1] was 60%; in the series on SARS-CoV-2 [2], 85%; in the series on Caco-2 [4], “Non-toxic”; with Caco-2 [5], “Non-toxic”. Moreover, the EC50 in the series with SARS-CoV-2 [3] stood at 3.3 µM. Moreover, the CC50 at 48 h in [6] was more than 20 µM.
Consider `CCCCCCC[C@@H](O)CC(=O)N[C@@H](CC(C)C)C(=O)N[C@@H](CCC(N)=O)C(=O)O`, for which the outcome in the series with Candida albicans [7], in the series with HeLa, in the series on Enterococcus faecalis, in the series with Enterococcus faecium [8], in the series with Enterococcus faecium [9] and in the series with Enterococcus faecium [10] was inactive. Moreover, the outcome in the series with Klebsiella aerogenes, in the series on Candida albicans [11], in the series on Candida albicans [12], in the series on Escherichia coli [13], in the series on Enterococcus faecium [15] and in the series on Candida tropicalis was inactive. Also, the outcome with Neisseria gonorrhoeae [16], in the series on Acinetobacter baumannii, with Neisseria gonorrhoeae [17], in the series on Escherichia coli [18], in the series on Candida albicans [20] and in the series with Enterococcus faecium [21] was inactive. The outcome with Klebsiella pneumoniae, in the series with Pseudomonas aeruginosa, with Enterococcus faecium [22], with Nakaseomyces glabratus, in the series with Bacillus subtilis and with Staphylococcus aureus was inactive. The inhibition entry (in [14]; in the series listed under Homo sapiens; in series [19]) was “inactive” throughout. For the same compound, the Activity entry in the series on Caco-2 [4] and in the series with Caco-2 [5] was “Toxic” in each case.
